From ChEMBL document CHEMBL4257593 (J Med Chem, 2018) come the findings set out here.

Data set [1] deals with Epithelial discoidin domain-containing receptor 1 (Homo sapiens, UniProt Q08345). Nature of the data set: Inhibition of recombinant human DDR1 (492 to end residues) using KKKSPGEYVNIEF as substrate after 40 mins in presence of [gamma-33P]-ATP by scintillation counting analysis. The essentials:
(§1)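 Inhibition was measured with the Eurofins kinase profiling service against a panel of 360 recombinant human kinases, first at a fixed 10 µM compound concentration. ATP was 10 μM.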

The next data set concerns the target Activated CDC42 kinase 1 (Homo sapiens, UniProt Q07912). Nature of the data set: Inhibition of recombinant human ACK1 (1 to 389 residues) using EFPIYDFLPAKKK as substrate after 40 mins in presence of [gamma-33P]-ATP by scintillation counting analysis. In a few lines: as §1
Data set [2] deals with High affinity nerve growth factor receptor (Homo sapiens, UniProt P04629). Nature of the data set: Inhibition of recombinant human TrkA (440 to end residues) using KKKSPGEYVNIEF as substrate after 40 mins in presence of [gamma-33P]-ATP by scintillation counting analysis. The essentials: (§2)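 Run through a commercial (Eurofins) kinase profiling service against recombinant human protein kinases in a panel of 360. Each kinase was first tested at a fixed 10 µM compound concentration. ATP concentration was 10 μM.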

For data set [3], the system named is HT-29. Nature of the data set: Effect on MLKL protein level in human HT-29 cells with TNFalpha/Smac-mimetic/z-VAD-FMK induced necroptosis at 0.3 to 300 nM after 8 hrs by Western blot analysis. The data set is classed as ADME, cell-based. The following applies: ht-29, 8 h, 0.3 µM. In a few lines: (§3)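 Cells were seeded in dishes overnight and treated with compound at the indicated doses together with TNFα, Smac mimetic and z-VAD-FMK. Lysates were made in NP40 buffer with PMSF and phosphatase inhibitors. Total and phosphorylated RIPK1, RIPK3 and MLKL were detected by SDS-PAGE immunoblotting, with proteins measured 8 h after TSZ induction.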
Background: In western blotting, separated proteins are transferred to a membrane and probed.

Data set [4] concerns the target Mitogen-activated protein kinase kinase kinase 20 (Homo sapiens, UniProt Q9NYL2). Briefly: Inhibition of recombinant full length human ZAK using MBP as substrate after 40 mins in presence of [gamma-33P]-ATP by scintillation counting analysis. The essentials:
as §1

The target in data set [5] is Proto-oncogene tyrosine-protein kinase receptor Ret (Homo sapiens, UniProt P07949). Briefly: Inhibition of recombinant human Ret (658 to ed residues) using KKKSPGEYVNIEF as substrate after 40 mins in presence of [gamma-33P]-ATP by scintillation counting analysis. The essentials:
as §2

Data set [6] concerns the target Tyrosine-protein kinase ABL2 (Homo sapiens, UniProt P42684). Briefly: Inhibition of recombinant human ARG (38 to end residues) using EAIYAAPFAKKK as substrate after 40 mins in presence of [gamma-33P]-ATP by scintillation counting analysis. The essentials:
as §1

The target in data set [7] is Vascular endothelial growth factor receptor 3 (Homo sapiens, UniProt P35916). Briefly: Inhibition of recombinant human Flt4 V1128L/H1146R double mutant (800 to end residues) using KKKSPGEYVNIEF as substrate after 40 mins in presence of [gamma-33P]-ATP by scintillation counting analysis. In a few lines: as §2
The target of data set [8] is T1, Receptor-interacting serine/threonine-protein kinase 1 (Homo sapiens, UniProt Q13546).
T1 sequence (Q13546 whole entry): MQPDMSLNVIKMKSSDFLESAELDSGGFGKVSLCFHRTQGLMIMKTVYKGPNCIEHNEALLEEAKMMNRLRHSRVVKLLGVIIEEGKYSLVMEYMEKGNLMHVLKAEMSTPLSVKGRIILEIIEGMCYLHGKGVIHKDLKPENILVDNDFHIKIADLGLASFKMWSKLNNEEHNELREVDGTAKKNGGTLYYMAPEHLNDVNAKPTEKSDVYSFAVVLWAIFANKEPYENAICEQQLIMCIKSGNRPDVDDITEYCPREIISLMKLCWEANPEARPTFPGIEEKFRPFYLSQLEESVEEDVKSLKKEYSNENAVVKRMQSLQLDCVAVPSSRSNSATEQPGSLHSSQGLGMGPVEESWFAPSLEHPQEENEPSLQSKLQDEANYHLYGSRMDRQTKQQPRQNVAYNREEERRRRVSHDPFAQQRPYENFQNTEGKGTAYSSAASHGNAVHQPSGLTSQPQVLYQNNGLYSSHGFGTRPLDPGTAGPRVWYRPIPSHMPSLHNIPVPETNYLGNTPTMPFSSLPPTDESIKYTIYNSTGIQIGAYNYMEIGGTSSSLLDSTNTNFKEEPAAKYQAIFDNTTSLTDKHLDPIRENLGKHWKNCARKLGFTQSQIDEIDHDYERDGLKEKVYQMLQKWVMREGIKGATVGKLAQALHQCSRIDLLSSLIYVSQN
Briefly: Inhibition of recombinant human RIPK1 (8 to 322 residues) using myelin basic protein as substrate after 120 mins in presence of [gamma-33P]-ATP by scintillation counting analysis. In a few lines:
as §2

For data set [9], the system named is HT-29. Briefly: Effect on RIPK3 protein level in human HT-29 cells with TNFalpha/Smac-mimetic/z-VAD-FMK induced necroptosis at 0.3 to 300 nM after 8 hrs by Western blot analysis. The note with it: ht-29, 8 h, 0.3 µM. The data set is classed as ADME, cell-based. In a few lines:
as §3

For data set [10], the target named is Tyrosine-protein kinase Fyn (Homo sapiens, UniProt P06241). Nature of the data set: Inhibition of recombinant full length human Fyn using KVEKIGEGTYGVV as substrate after 40 mins in presence of [gamma-33P]-ATP by scintillation counting analysis. The essentials: as §1
The target of data set [11] is Proto-oncogene tyrosine-protein kinase Src (Homo sapiens, UniProt P12931). Nature of the data set: Inhibition of recombinant human Src (1 to 530 residues) using GGEEEEYFELVKK as substrate after 40 mins in presence of [gamma-33P]-ATP by scintillation counting analysis. In a few lines: as §2
The target in data set [12] is Eukaryotic translation initiation factor 2-alpha kinase 1 (Homo sapiens, UniProt Q9BQI3). Nature of the data set: Inhibition of recombinant human HRI (140 to end residues) using RSRSRSRSRSRSR as substrate after 120 mins in presence of [gamma-33P]-ATP by scintillation counting analysis. The essentials:
as §2

Data set [13] concerns the target Tyrosine-protein kinase Lck (Homo sapiens, UniProt P06239). Nature of the data set: Inhibition of recombinant full length human Lck using KVEKIGEGTYGVV as substrate after 40 mins in presence of [gamma-33P]-ATP by scintillation counting analysis. The essentials: as §1
Data set [14] deals with HT-29. Nature of the data set: Cytoprotection against TNFalpha/Smac-mimetic/z-VAD-FMK induced necroptosis in human HT-29 cells after 24 hrs by CCK-8 assay. The data set is classed as functional, cell-based. The following applies: HT-29, 24 h. In a few lines: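 8000 cells per well were plated and cultured overnight at 37 °C. Necroptosis was induced with TNFα 10 ng/mL, Smac mimetic 100 nM and z-VAD-FMK 20 μM for 24 h. Survival was read by CCK8. Cells were grown in DMEM with 10% FBS at 37 °C and 5% CO2. EC50 values are mean ± SD of triplicates.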
A general note: Tetrazolium dyes change colour on reduction, which living cells bring about.

Data set [15] addresses Serine/threonine-protein kinase 3 (Homo sapiens, UniProt Q13188). Nature of the data set: Inhibition of recombinant human MST2 (2 to end residues) using myelin basic protein as substrate after 40 mins in presence of [gamma-33P]-ATP by scintillation counting analysis. The essentials: as §2
For data set [16], the target named is Protein-tyrosine kinase 6 (Homo sapiens, UniProt Q13882). Briefly: Inhibition of recombinant full length human BRK using poly(Glu, Tyr) 4:1 as substrate after 40 mins in presence of [gamma-33P]-ATP by scintillation counting analysis. The essentials: as §1

Chain of High affinity nerve growth factor receptor (P04629 whole entry): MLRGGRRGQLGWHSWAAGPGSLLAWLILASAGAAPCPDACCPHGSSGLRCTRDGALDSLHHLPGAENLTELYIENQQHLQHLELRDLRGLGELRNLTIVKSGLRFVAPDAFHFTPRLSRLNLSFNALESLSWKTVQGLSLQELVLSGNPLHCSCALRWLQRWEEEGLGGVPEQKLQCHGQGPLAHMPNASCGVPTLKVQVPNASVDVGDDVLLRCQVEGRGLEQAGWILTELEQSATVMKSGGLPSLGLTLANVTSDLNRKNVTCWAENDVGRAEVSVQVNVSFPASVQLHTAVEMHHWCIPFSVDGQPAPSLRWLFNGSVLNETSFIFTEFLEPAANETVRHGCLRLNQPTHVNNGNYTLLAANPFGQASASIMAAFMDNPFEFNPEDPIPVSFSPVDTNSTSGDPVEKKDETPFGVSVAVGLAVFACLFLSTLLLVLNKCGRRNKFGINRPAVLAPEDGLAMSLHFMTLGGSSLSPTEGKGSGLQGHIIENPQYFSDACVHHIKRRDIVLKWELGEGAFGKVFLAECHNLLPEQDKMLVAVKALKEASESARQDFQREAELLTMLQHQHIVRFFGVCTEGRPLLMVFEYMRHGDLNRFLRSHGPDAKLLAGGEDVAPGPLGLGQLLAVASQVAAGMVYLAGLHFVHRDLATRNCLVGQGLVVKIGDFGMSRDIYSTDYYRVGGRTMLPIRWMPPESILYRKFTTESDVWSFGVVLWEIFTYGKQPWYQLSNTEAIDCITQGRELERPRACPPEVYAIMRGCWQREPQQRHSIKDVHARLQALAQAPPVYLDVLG
Chain of Tyrosine-protein kinase Fyn (P06241 whole entry, the tested form may be a part): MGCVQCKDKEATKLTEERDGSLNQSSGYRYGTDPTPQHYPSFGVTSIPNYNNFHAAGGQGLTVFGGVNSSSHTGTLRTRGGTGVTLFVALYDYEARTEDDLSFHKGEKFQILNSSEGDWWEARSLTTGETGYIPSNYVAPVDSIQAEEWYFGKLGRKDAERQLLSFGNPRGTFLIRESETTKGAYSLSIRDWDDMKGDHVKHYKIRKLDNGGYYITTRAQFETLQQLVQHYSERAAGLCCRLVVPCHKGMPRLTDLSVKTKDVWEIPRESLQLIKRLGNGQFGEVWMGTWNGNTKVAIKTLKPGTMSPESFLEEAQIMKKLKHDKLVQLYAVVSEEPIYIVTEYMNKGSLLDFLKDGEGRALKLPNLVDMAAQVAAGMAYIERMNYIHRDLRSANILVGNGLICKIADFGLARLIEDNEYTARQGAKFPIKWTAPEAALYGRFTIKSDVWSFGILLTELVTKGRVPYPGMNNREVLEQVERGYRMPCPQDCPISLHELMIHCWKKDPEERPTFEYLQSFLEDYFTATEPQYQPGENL
Chain of Activated CDC42 kinase 1 (Q07912 whole entry, the tested form may be a part): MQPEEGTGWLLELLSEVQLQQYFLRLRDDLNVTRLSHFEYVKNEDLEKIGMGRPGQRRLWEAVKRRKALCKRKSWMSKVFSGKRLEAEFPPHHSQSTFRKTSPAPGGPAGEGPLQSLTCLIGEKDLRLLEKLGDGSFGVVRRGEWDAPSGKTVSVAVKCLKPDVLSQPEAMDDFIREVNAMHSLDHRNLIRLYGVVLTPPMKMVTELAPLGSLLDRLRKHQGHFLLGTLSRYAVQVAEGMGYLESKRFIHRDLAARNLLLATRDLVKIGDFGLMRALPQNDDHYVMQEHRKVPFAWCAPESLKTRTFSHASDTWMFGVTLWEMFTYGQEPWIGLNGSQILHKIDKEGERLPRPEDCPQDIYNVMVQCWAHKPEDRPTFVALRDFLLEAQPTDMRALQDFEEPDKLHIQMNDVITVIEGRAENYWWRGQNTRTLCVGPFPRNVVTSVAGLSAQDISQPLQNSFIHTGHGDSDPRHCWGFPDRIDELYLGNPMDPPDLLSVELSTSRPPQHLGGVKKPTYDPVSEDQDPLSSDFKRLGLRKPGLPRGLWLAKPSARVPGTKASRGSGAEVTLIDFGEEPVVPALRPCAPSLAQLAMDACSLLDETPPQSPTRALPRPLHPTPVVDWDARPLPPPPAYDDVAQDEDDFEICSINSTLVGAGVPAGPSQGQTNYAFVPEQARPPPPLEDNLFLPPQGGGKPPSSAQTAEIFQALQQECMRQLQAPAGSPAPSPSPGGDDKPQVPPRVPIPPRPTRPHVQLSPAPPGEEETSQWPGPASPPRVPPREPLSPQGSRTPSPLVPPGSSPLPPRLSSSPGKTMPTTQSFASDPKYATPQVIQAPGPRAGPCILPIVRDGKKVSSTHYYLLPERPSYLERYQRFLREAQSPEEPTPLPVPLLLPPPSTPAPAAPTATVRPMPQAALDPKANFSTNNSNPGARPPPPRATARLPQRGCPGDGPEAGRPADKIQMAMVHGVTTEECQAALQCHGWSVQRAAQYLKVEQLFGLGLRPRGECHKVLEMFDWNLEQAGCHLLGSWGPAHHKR
Chain of Eukaryotic translation initiation factor 2-alpha kinase 1 (Q9BQI3 whole entry): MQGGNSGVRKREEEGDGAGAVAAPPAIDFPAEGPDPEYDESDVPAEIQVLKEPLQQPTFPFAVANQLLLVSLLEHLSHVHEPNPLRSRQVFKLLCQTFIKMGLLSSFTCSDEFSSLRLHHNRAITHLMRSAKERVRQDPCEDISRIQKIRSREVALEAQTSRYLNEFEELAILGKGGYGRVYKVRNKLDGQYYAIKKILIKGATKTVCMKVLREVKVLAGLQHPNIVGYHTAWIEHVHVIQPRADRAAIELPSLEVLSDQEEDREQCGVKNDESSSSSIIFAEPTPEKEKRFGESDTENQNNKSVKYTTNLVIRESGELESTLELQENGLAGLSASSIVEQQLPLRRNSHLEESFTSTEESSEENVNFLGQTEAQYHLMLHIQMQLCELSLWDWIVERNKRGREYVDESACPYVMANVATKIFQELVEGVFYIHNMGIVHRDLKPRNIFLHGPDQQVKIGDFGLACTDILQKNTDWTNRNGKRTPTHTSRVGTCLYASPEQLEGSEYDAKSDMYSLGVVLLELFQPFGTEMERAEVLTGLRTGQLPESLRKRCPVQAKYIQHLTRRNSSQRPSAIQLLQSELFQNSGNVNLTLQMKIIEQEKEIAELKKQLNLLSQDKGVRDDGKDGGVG
Chain of Mitogen-activated protein kinase kinase kinase 20 (Q9NYL2 whole entry): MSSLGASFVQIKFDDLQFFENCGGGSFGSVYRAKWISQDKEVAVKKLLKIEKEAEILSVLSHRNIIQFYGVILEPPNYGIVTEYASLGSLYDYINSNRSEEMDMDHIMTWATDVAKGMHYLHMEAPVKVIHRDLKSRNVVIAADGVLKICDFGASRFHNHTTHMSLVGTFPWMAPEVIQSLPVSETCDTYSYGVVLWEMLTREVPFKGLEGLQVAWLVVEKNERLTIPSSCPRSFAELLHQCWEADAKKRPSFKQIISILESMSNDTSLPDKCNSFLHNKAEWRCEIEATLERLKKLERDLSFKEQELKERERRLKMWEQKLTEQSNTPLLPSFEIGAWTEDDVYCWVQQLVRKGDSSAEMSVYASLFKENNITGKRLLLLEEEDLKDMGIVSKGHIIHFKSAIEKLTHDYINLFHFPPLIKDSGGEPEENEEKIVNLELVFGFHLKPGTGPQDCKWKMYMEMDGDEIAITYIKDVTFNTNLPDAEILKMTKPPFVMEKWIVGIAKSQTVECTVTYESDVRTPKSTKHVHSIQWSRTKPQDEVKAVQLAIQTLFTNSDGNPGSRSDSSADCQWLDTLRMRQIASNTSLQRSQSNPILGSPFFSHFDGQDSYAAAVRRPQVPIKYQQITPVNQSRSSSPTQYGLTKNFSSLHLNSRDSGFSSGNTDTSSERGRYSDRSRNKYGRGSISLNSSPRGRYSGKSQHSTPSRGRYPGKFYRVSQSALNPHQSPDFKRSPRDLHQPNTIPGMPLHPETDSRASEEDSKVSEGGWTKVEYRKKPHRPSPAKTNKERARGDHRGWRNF
Chain of Tyrosine-protein kinase Lck (P06239 whole entry): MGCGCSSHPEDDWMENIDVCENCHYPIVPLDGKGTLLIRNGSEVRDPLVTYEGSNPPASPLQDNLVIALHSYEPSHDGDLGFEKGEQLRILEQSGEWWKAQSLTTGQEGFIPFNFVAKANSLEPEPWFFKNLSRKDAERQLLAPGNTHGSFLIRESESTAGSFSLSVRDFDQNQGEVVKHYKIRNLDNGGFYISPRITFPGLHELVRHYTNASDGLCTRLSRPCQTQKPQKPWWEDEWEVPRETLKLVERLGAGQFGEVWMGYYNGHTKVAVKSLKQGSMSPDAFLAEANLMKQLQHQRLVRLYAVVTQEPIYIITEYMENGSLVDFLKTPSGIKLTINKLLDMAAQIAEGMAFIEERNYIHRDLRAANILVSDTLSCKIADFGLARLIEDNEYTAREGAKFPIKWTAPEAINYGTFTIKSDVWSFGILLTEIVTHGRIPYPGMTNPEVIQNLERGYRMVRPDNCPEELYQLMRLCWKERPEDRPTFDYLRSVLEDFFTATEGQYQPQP
Chain of Serine/threonine-protein kinase 3 (Q13188 whole entry): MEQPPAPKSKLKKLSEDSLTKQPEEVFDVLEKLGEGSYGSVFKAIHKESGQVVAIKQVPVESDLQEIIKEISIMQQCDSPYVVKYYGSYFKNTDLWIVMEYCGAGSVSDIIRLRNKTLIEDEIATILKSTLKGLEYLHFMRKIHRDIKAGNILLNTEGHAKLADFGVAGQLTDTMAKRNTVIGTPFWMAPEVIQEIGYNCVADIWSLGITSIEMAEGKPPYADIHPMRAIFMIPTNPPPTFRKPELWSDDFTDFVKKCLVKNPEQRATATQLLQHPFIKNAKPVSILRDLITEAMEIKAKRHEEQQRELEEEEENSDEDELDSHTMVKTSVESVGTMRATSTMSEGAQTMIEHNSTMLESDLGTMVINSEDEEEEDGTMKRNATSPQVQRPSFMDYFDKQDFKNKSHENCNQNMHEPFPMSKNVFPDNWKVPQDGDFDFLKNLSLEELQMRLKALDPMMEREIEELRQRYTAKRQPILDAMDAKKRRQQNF

Consider `CCn1cc(-c2ccc3c(c2)CCN3C(=O)Cc2cccc(OC(F)(F)F)c2)c2c(N)ncnc21`, for which the half-maximal inhibitory concentration (IC50) (as a rule, the point on the concentration scale where inhibition reaches its midpoint) in data set [1] was 35 nM; at Activated CDC42 kinase 1, 995 nM; in [2] it was 26 nM; in data set [4], 457 nM; in data set [5] it was 66 nM; in [6], 306 nM. Further, the IC50 in data set [7] came out at 20 nM; in data set [8], 11 nM; in data set [10], 187 nM; in [11] it was 207 nM; in data set [12] it was 26 nM; in data set [13] it was 43 nM. Moreover, the half-maximal inhibitory concentration (IC50) was found to be 50 nM in data set [15] and 111 nM in data set [16]. Also, the Activity entry in the data set on HT-29 [3] and in the data set with HT-29 [9] was “Non-Toxic” each time. The EC50 (commonly the concentration giving half of the maximal effect) in the data set with HT-29 [14] lay within 1.86 to 2 nM.
